Test results as given in ChEMBL document CHEMBL1123066, “N alpha-(diphenoxyphosphoryl)-L-alanyl-L-proline, N alpha-[bis (4-nitrophenoxy)phosphoryl]-L-alanyl-L-proline, and N alpha-[ (2-phenylethyl)phenoxyphosphoryl]-L-alanyl-L-proline: releasers of potent inhibitors of angiotensin converting enzyme at physiological pH and temperature” (J Med Chem, 1985).
pIC50, pKi: −log10 of the molar value.

Legend:
[1] = Rate constant was evaluated for the loss of 1 mol of phenol at the pH 7.5 in the presence of Tris buffer; format: ADME
Method in brief: (§1)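 Ester hydrolysis at pH 7.5 and 37 °C in 100 mM Tris or phosphate buffer with 300 mM NaCl, no enzyme. Phenol release (about 1 mM ester) followed at 275 nm, Δε 1375 M⁻¹cm⁻¹. 4-Nitrophenol release (about 10 μM ester) followed at 400 nm, Δε 12500 M⁻¹cm⁻¹. Starting concentrations checked by full hydrolysis in 6 N HCl at 110 °C. First-order rate constants and half-times derived.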

[2] = The half-life period was evaluated for the loss of 1 mol of phenol at the pH 7.5 in the presence of Tris buffer; format: ADME; method in brief: as §1
[3] = The half-life period was evaluated for the loss of 1 mol of phenol at the pH 7.5 in the presence of phosphate buffer; format: ADME; method in brief: as §1
[4] = biological target: T1, Angiotensin-converting enzyme (Oryctolagus cuniculus, UniProt P12822); assay: Inhibition of Angiotensin I converting enzyme from rabbit lungs at pH 7.5
T1 sequence (P12822 whole entry): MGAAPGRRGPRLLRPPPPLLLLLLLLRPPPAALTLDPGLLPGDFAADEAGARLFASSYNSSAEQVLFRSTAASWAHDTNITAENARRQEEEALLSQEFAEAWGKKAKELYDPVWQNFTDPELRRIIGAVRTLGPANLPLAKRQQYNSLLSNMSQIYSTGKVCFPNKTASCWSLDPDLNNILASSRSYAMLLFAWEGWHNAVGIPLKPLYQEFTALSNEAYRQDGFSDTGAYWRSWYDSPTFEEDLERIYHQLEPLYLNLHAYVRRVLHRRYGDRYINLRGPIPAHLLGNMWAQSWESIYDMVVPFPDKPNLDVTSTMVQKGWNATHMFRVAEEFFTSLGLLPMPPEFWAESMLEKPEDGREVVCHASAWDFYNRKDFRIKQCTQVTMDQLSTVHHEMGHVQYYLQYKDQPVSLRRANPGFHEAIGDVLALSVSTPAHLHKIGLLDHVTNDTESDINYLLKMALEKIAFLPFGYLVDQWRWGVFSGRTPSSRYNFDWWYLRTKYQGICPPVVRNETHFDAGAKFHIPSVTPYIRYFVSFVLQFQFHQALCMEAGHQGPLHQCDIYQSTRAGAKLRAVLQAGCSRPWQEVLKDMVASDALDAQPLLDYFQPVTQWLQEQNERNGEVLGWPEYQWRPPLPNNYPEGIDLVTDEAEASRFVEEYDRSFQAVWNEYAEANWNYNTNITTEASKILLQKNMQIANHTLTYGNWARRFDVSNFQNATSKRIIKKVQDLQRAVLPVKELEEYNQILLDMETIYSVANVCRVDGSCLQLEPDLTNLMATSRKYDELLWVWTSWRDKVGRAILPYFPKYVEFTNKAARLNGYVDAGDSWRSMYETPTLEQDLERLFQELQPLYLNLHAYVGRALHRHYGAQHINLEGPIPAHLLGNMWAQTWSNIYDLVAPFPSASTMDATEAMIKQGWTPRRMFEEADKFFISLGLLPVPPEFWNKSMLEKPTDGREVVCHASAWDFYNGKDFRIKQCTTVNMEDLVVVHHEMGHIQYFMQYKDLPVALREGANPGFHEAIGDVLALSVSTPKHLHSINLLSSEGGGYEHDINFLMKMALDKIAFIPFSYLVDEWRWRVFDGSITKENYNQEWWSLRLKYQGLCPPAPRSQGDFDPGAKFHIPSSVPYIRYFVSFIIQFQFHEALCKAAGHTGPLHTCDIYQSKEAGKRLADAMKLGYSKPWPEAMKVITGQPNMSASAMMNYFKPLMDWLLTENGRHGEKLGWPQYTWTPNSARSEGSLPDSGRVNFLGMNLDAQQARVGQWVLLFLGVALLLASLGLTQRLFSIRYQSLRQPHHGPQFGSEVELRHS

[5] = Inhibitory potency was evaluated against angiotensin converting enzyme at the pH 7.5; format: ADME
[6] = Rate constant was evaluated for the loss of 1 mol of phenol at the pH 7.5 in the presence of phosphate buffer; format: ADME; method in brief: as §1
[7] = biological target: T1, Angiotensin-converting enzyme; assay: Inhibitory constant was evaluated against Angiotensin I converting enzyme from rabbit lungs
[8] = Half life against hydrolysis at P-N bond; format: ADME
Method in brief: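 P–N cleavage measured in pH 7.5 phosphate buffer at 37 °C. Free Ala-Pro primary amine determined by fluorescamine assay over the hydrolysis time course. Observed rate constant and half-time derived.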

[9] = Inhibitory potency was evaluated against angiotensin converting enzyme at the pH 7.5 in the presence of Tris phosphate buffer, 300 mM in NaCl; format: ADME
[10] = biological target: T1, Angiotensin-converting enzyme; assay: Inhibitory constant was evaluated against Angiotensin I converting enzyme from rabbit lungs at pH 8
[11] = biological target: T1, Angiotensin-converting enzyme; assay: Inhibitory constant was evaluated against Angiotensin I converting enzyme from rabbit lungs at pH 8 in TRIS phosphate/borate buffer
[12] = biological target: T1, Angiotensin-converting enzyme; assay: Binding affinity against Angiotensin I converting enzyme
[13] = Rate constant was evaluated for the loss of 2 mol of phenol at the pH 7.5 in the presence of phosphate buffer; format: ADME; method in brief: as §1
[14] = The half-life period was evaluated for the loss of 2 mol of phenol at the pH 7.5 in the presence of phosphate buffer; format: ADME; method in brief: as §1
[15] = The half-life period was evaluated for the loss of 2 mol of phenol at the pH 7.5 in the presence of Tris buffer; format: ADME; method in brief: as §1
[16] = Rate constant was evaluated for the loss of 2 mol of phenol at the pH 7.5 in the presence of Tris buffer; format: ADME; method in brief: as §1
[17] = biological target: T1, Angiotensin-converting enzyme; assay: Inhibitory activity against Angiotensin I converting enzyme was evaluated

| SMILES | Rate constant [1] [h⁻¹] | half-life [2] [days] | half-life [3] [days] | pKi [4] | Rate constant [6] [h⁻¹] | also measured |
| --- | --- | --- | --- | --- | --- | --- |
| C[C@H](NP(=O)(Oc1ccccc1)Oc1ccccc1)C(=O)N1CCC[C@H]1C(=O)O | 0.0013 | 22 | 24 | 4.38 | 0.0012 | half-life [5]: 16 days |
| C[C@H](NP(=O)([O-])[O-])C(=O)N1CCC[C@H]1C(=O)[O-].[K+].[K+].[K+] | – | – | – | 8.85 | – | pIC50 [7]: 6.15; half-life [8]: 132 min |
| C[C@H](NP(=O)(CCc1ccccc1)Oc1ccccc1)C(=O)N1CCC[C@H]1C(=O)O (stereo partly drawn) | 0.0014 | 21 | 31 | 4.26 | 0.001 | half-life [9]: 38 days |
| C[C@H](NP(=O)(O)OCc1ccccc1)C(=O)N1CCC[C@H]1C(=O)O | – | – | – | 8.92 | – | – |
| C[C@H](NP(=O)(O)Oc1ccccc1)C(=O)N1CCC[C@H]1C(=O)O | – | – | – | 8.10 | – | pIC50 [10]: 6.05; pIC50 [11]: 1.30 |
| C[C@H](NP(=O)(O)Oc1ccc([N+](=O)[O-])cc1)C(=O)N1CCC[C@H]1C(=O)O | – | – | – | 7.74 | – | pKi [12]: 7.74 |
| C[C@H](NP(=O)(Oc1ccc([N+](=O)[O-])cc1)Oc1ccc([N+](=O)[O-])cc1)C(=O)N1CCC[C@H]1C(=O)O | 0.2 | 0.142 | 0.0833 | 6.10 | 0.34 | Rate constant [13]: 0.031 h⁻¹; half-life [9]: 0.167 days; half-life [14]: 1320 min; half-life [15]: 1740 min; Rate constant [16]: 0.025 h⁻¹ |
| C[C@H](NP(=O)(O)CCc1ccccc1)C(=O)N1CCC[C@H]1C(=O)O | – | – | – | 9.30 | – | pIC50 [17]: 8.15 |
